This note sets out measurements from ChEMBL document CHEMBL3785035, “Phase II Metabolic Pathways of Spectinamide Antitubercular Agents: A Comparative Study of the Reactivity of 4-Substituted Pyridines to Glutathione Conjugation” (Medchemcomm, 2016).

System in one data set: not listed separately
In words: Metabolic stability in human liver S9 fraction assessed as parent compound remaining at 100 uM preincubated for 5 mins followed by UDPGA addition measured after 2 hrs by LC-MS/MS analysis. It counts as ADME, subcellular. The settings on record: read-out: Stability. The procedure, abridged:
(§1)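 Glucuronidation: 2 mg/mL rat or human S9 in 0.1 M potassium phosphate pH 7.4, activated with alamethicin (50 μg) 15 min on ice. Then 1 mM MgCl2 was added, with 5 min preincubation at 37 °C. Started with UDPGA (5 mM in incubation); controls without UDPGA. Samples taken to 120 min and quenched with methanol plus internal standard. LC-MS/MS; % parent relative to time zero.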
Regarding `CN[C@@H]1[C@H](O)[C@H](NC)[C@H]2O[C@]3(O)[C@H](O[C@@H]2[C@H]1O)O[C@H](C)C[C@H]3NC(=O)Cc1ccccn1`, the remaining at 2 h, 100 µM was above 93%.
Consider `CN[C@@H]1[C@H](O)[C@H](NC)[C@H]2O[C@]3(O)[C@H](O[C@@H]2[C@H]1O)O[C@H](C)C[C@H]3NC(=O)Cc1ccc(F)cn1`, for which the remaining at 2 h, 100 µM is above 93%.
In the case of `CN[C@@H]1[C@H](O)[C@H](NC)[C@H]2O[C@]3(O)[C@H](O[C@@H]2[C@H]1O)O[C@H](C)C[C@H]3NC(=O)Cc1ccc(Cl)cn1`, the remaining at 2 h, 100 µM was above 93%.
On the same count and under the same terms, as for `CN[C@@H]1[C@H](O)[C@H](NC)[C@H]2O[C@]3(O)[C@H](O[C@@H]2[C@H]1O)O[C@H](C)C[C@H]3NC(=O)Cc1cc(Cl)ccn1`, the figure is above 93%.

System in the next data set: not listed separately
Description: Metabolic stability in rat liver S9 fraction assessed as parent compound remaining at 100 uM preincubated for 5 mins followed by UDPGA addition measured after 2 hrs by LC-MS/MS analysis. It is filed as ADME, subcellular. The note with it: read-out: Stability. The gist of the method: as §1
For `CN[C@@H]1[C@H](O)[C@H](NC)[C@H]2O[C@]3(O)[C@H](O[C@@H]2[C@H]1O)O[C@H](C)C[C@H]3NC(=O)Cc1ccccn1`, the remaining at 2 h, 100 µM is above 93%.
The same measure, in the same setting: as for `CN[C@@H]1[C@H](O)[C@H](NC)[C@H]2O[C@]3(O)[C@H](O[C@@H]2[C@H]1O)O[C@H](C)C[C@H]3NC(=O)Cc1ccc(F)cn1`, the figure is above 93%.
On the same count and under the same terms, as for `CN[C@@H]1[C@H](O)[C@H](NC)[C@H]2O[C@]3(O)[C@H](O[C@@H]2[C@H]1O)O[C@H](C)C[C@H]3NC(=O)Cc1ccc(Cl)cn1`, the figure is above 93%; as for `CN[C@@H]1[C@H](O)[C@H](NC)[C@H]2O[C@]3(O)[C@H](O[C@@H]2[C@H]1O)O[C@H](C)C[C@H]3NC(=O)Cc1cc(Cl)ccn1`, above 93%.

A further data set relates to Liver. In words: (§2) Metabolic stability in rat liver S9 fraction assessed as parent compound remaining at 100 uM preincubated for 5 mins followed by PAPS addition measured after 2 hrs by LC-MS/MS analysis. It counts as ADME, subcellular. The settings on record: s9, 2 h, 100 µM. The procedure, abridged: (§3)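 Sulfation incubation: rat or human liver S9 at 2 mg/mL in 0.1 M potassium phosphate pH 7.4 with 1 mM MgCl2. Preincubated 5 min at 37 °C, then started with PAPS (0.2 mM in incubation). Controls lacked PAPS. Aliquots taken over 120 min and quenched in cold methanol with internal standard. LC-MS/MS read-out; parent remaining expressed against time zero.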
As for `CN[C@@H]1[C@H](O)[C@H](NC)[C@H]2O[C@]3(O)[C@H](O[C@@H]2[C@H]1O)O[C@H](C)C[C@H]3NC(=O)Cc1ccccn1`, the Stability is 89%.
Still for that read-out and setting: the figure for `CN[C@@H]1[C@H](O)[C@H](NC)[C@H]2O[C@]3(O)[C@H](O[C@@H]2[C@H]1O)O[C@H](C)C[C@H]3NC(=O)Cc1cc(Cl)ccn1` is 88%.

System in a further data set: not listed separately
The data set is described as §2. The settings on record: liver S9 fraction, read-out: Stability. It is filed as ADME, subcellular. The procedure, abridged:
as §3
For `CN[C@@H]1[C@H](O)[C@H](NC)[C@H]2O[C@]3(O)[C@H](O[C@@H]2[C@H]1O)O[C@H](C)C[C@H]3NC(=O)Cc1ccc(F)cn1`, the remaining at 2 h, 100 µM was above 95%.
For the compound `CN[C@@H]1[C@H](O)[C@H](NC)[C@H]2O[C@]3(O)[C@H](O[C@@H]2[C@H]1O)O[C@H](C)C[C@H]3NC(=O)Cc1ccc(Cl)cn1`, the remaining at 2 h, 100 µM is above 95%.

System in another data set: not listed separately
In words: Half life in rat liver S9 fraction at 100 uM preincubated for 5 mins followed by glutathione addition measured after 2 hrs by LC-MS/MS analysis. It counts as ADME, subcellular.
Settings: not given
The procedure, abridged:
(§4)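 S9 (rat or human) at 10 mg/mL in 0.1 M potassium phosphate pH 7.4, with 1 mM MgCl2. Preincubated 5 min at 37 °C, 150 rpm, then started with glutathione (0.2 mM in incubation). Controls lacked glutathione. Sampled 0–120 min, quenched in ice-cold methanol with internal standard. Parent measured by HILIC LC-MS/MS and expressed as % of time zero. Mean with %CV.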
Take `CN[C@@H]1[C@H](O)[C@H](NC)[C@H]2O[C@]3(O)[C@H](O[C@@H]2[C@H]1O)O[C@H](C)C[C@H]3NC(=O)Cc1ccccn1`: the half-life (commonly how long it takes for the measured level to halve) at 100 µM is above 50 h.
Compound `CN[C@@H]1[C@H](O)[C@H](NC)[C@H]2O[C@]3(O)[C@H](O[C@@H]2[C@H]1O)O[C@H](C)C[C@H]3NC(=O)Cc1ccc(F)cn1` gave a half-life at 100 µM of 32.6 h.
On the same count and under the same terms, the figure for `CN[C@@H]1[C@H](O)[C@H](NC)[C@H]2O[C@]3(O)[C@H](O[C@@H]2[C@H]1O)O[C@H](C)C[C@H]3NC(=O)Cc1ccc(Cl)cn1` is above 50 h.
As for `CN[C@@H]1[C@H](O)[C@H](NC)[C@H]2O[C@]3(O)[C@H](O[C@@H]2[C@H]1O)O[C@H](C)C[C@H]3NC(=O)Cc1cc(Cl)ccn1`, the half-life at 100 µM was 3.35 h.

System in a further data set: not listed separately
Description: Metabolic stability in human liver S9 fraction assessed as parent compound remaining at 100 uM preincubated for 5 mins followed by glutathione addition measured after 2 hrs by LC-MS/MS analysis. It counts as ADME, subcellular. The settings on record: read-out: Stability. The procedure, abridged: as §4
On to `CN[C@@H]1[C@H](O)[C@H](NC)[C@H]2O[C@]3(O)[C@H](O[C@@H]2[C@H]1O)O[C@H](C)C[C@H]3NC(=O)Cc1ccccn1`, for which the remaining at 2 h, 100 µM amounted to 96.7%.
Consider `CN[C@@H]1[C@H](O)[C@H](NC)[C@H]2O[C@]3(O)[C@H](O[C@@H]2[C@H]1O)O[C@H](C)C[C@H]3NC(=O)Cc1ccc(F)cn1`, for which the remaining at 2 h, 100 µM is 98.7%.
On the same count and under the same terms, the figure for `CN[C@@H]1[C@H](O)[C@H](NC)[C@H]2O[C@]3(O)[C@H](O[C@@H]2[C@H]1O)O[C@H](C)C[C@H]3NC(=O)Cc1ccc(Cl)cn1` is 99.9%; for `CN[C@@H]1[C@H](O)[C@H](NC)[C@H]2O[C@]3(O)[C@H](O[C@@H]2[C@H]1O)O[C@H](C)C[C@H]3NC(=O)Cc1cc(Cl)ccn1` it is 98.7%.

System in the next data set: not listed separately
In words: Metabolic stability in rat liver S9 fraction assessed as parent compound remaining at 100 uM preincubated for 5 mins followed by glutathione addition measured after 2 hrs by LC-MS/MS analysis. It counts as ADME, subcellular. The note with it: read-out: Stability. The gist of the method: as §4
In the case of `CN[C@@H]1[C@H](O)[C@H](NC)[C@H]2O[C@]3(O)[C@H](O[C@@H]2[C@H]1O)O[C@H](C)C[C@H]3NC(=O)Cc1ccccn1`, the remaining at 2 h, 100 µM worked out at 99.8%.
On the same count and under the same terms, the figure for `CN[C@@H]1[C@H](O)[C@H](NC)[C@H]2O[C@]3(O)[C@H](O[C@@H]2[C@H]1O)O[C@H](C)C[C@H]3NC(=O)Cc1ccc(F)cn1` is 96.6%.
Consider `CN[C@@H]1[C@H](O)[C@H](NC)[C@H]2O[C@]3(O)[C@H](O[C@@H]2[C@H]1O)O[C@H](C)C[C@H]3NC(=O)Cc1ccc(Cl)cn1`, for which the remaining at 2 h, 100 µM came out at 99.4%.
Turning to `CN[C@@H]1[C@H](O)[C@H](NC)[C@H]2O[C@]3(O)[C@H](O[C@@H]2[C@H]1O)O[C@H](C)C[C@H]3NC(=O)Cc1cc(Cl)ccn1`, the remaining at 2 h, 100 µM is 71.9%.

A further data set deals with Liver. In words: (§5) Metabolic stability in human liver S9 fraction assessed as parent compound remaining at 100 uM preincubated for 5 mins followed by PAPS addition measured after 2 hrs by LC-MS/MS analysis. The note with it: s9, 2 h, 100 µM. It is filed as ADME, subcellular. The gist of the method:
as §3
Turning to `CN[C@@H]1[C@H](O)[C@H](NC)[C@H]2O[C@]3(O)[C@H](O[C@@H]2[C@H]1O)O[C@H](C)C[C@H]3NC(=O)Cc1ccccn1`, the Stability is above 96%.
Regarding `CN[C@@H]1[C@H](O)[C@H](NC)[C@H]2O[C@]3(O)[C@H](O[C@@H]2[C@H]1O)O[C@H](C)C[C@H]3NC(=O)Cc1cc(Cl)ccn1`, the Stability is listed as above 96%.

System in another data set: not listed separately
The data set is described as §5. It counts as ADME, subcellular. The note with it: liver S9 fraction. The gist of the method: as §3
Regarding `CN[C@@H]1[C@H](O)[C@H](NC)[C@H]2O[C@]3(O)[C@H](O[C@@H]2[C@H]1O)O[C@H](C)C[C@H]3NC(=O)Cc1ccc(F)cn1`, the remaining at 2 h, 100 µM is above 96%.
Still for that read-out and setting: as for `CN[C@@H]1[C@H](O)[C@H](NC)[C@H]2O[C@]3(O)[C@H](O[C@@H]2[C@H]1O)O[C@H](C)C[C@H]3NC(=O)Cc1ccc(Cl)cn1`, the figure is above 96%.

System in a further data set: not listed separately
In words: Half life in human liver S9 fraction at 100 uM preincubated for 5 mins followed by glutathione addition measured after 2 hrs by LC-MS/MS analysis. It counts as ADME, subcellular.
Settings: not given
The procedure, abridged: as §4
`CN[C@@H]1[C@H](O)[C@H](NC)[C@H]2O[C@]3(O)[C@H](O[C@@H]2[C@H]1O)O[C@H](C)C[C@H]3NC(=O)Cc1ccccn1` gave a half-life at 100 µM of 38 h.
The same measure, in the same setting: the figure for `CN[C@@H]1[C@H](O)[C@H](NC)[C@H]2O[C@]3(O)[C@H](O[C@@H]2[C@H]1O)O[C@H](C)C[C@H]3NC(=O)Cc1ccc(F)cn1` is above 50 h; for `CN[C@@H]1[C@H](O)[C@H](NC)[C@H]2O[C@]3(O)[C@H](O[C@@H]2[C@H]1O)O[C@H](C)C[C@H]3NC(=O)Cc1ccc(Cl)cn1` it is above 50 h; for `CN[C@@H]1[C@H](O)[C@H](NC)[C@H]2O[C@]3(O)[C@H](O[C@@H]2[C@H]1O)O[C@H](C)C[C@H]3NC(=O)Cc1cc(Cl)ccn1` it is above 50 h.
